# TAAR1 antagonist – antagonists of human TAAR1; Q96RJ0; AID 624466; CHO RD-HGA16 TAAR1, Fluo-8 calcium fluorescence, antagonist; 360,000 tested, 1.5% active; inhibition, % at 3 µM;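 active = inhibition above a per-plate cutoff, the mean inhibition of test compounds on that plate plus 3 SD, cut at about 49% in these data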
# Target sequence (Q96RJ0 whole entry, looked up): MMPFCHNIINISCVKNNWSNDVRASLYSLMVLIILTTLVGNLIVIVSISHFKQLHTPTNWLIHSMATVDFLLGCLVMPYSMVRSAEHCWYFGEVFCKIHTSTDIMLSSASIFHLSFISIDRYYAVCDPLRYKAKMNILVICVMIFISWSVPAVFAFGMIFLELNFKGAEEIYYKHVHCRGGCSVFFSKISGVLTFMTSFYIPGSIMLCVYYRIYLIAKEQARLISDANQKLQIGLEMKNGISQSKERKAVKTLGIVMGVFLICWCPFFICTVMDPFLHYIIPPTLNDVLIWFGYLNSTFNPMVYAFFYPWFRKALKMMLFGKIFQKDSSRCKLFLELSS
#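 Test system: RD-HGA16 CHO cells with stable hTAAR1 and Gα16 / Probe or stimulus: EC80 β-phenethylamine stimulus / Times: seeding 17-24 h prior, 75-min 37 °C, 30-min RT dye loading / Detection: Fluo-8 calcium-sensitive fluorescence / Read-out basis: % inhibition scaled between DMSO and EC80 PEA controls / Repeats: singlicate, one well per test compound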
# core dimer inh – HCV core protein dimerization inhibition | inhibition, % at 5 µM | 300,000 tested, 0.33% active | TR-FRET GST/Flag-core106 dimerization, 1536-well;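 active = inhibition above the mean of all tested compounds plus 3 SD, set per screening campaign, cut at about 45% in these data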
#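 test system = GST/Flag-tagged HCV core106 proteins | probe or stimulus = Eu donor and XL665 acceptor anti-tag antibodies | times = compound-protein-antibody incubation 4 h at 22.5 °C | signal = TR-FRET, excitation 340 nm, emission 617 and 671 nm | measure = percent inhibition of core106 dimerization signal | controls = wells lacking GST-core106 and wells with excess unlabelled core106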
# HCV NS3 hel inh – blocks Hepatitis C virus NS3 helicase unwinding; 290,000 tested, 0.56% active; inhibition, % at 10.9 µM; NS3 helicase DNA unwinding, Cy5 molecular beacon fluorescence; AID 1800;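 active = inhibition above the mean of all tested compounds plus 3 SD, set per campaign, cut at about 35% in these data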
#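 Control set: DMSO versus 110 µM thioflavine S; Material: NS3 helicase fragment of HCV; Measured by: Cy5 fluorescence at 0 and 60 min, beacon hairpin quenching; Read-out basis: percent inhibition from t60/t0 fluorescence ratio; Times: reaction time 60 min, 25 °C; Repeats: single replicate; Compound dosing: single dose, 10.9 µM nominal final, DMSO 0.8% final.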
# rCAG RNA binder – binds r(CAG) RNA repeats; r(CAG) RNA repeat, TO-PRO-1 dye displacement fluorescence; inhibition, % at 3 µM; 370,000 tested, 1.3% active; AID 651821;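 active = inhibition above the plate cutoff, the mean of all test compounds on that plate plus 3 SD, cut at about 35% in these data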;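 note: higher means more dye released from RNA so lower well fluorescence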
# TAAR1 ag – human TAAR1 agonism. 360,000 tested, 0.99% active. activation, % at 3 µM. Q96RJ0. CHO RD-HGA16 TAAR1, Fluo-8 calcium fluorescence; vehicle wells 0%, saturating PEA agonist 100%;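 active = activation above the mean activation of all test compounds in the run plus 3 SD, cut at about 38% in these data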
#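 Signal – calcium-sensitive Fluo-8 signal, excitation 470-495, emission 515-575 nm · System – RD-HGA16 (CHO) cells co-expressing Gα16 and hTAAR1 · Incubation – 17-24 h seeding, 75 min 37 °C dye, 30 min RT · Compound dosing – 3 µM single concentration · Repeats – no replicates (n 1)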
# nonsel antag count – nonselective antagonist in TAAR1 antagonist counter-screen; shares compounds with TAAR1 antagonist; counterscreen cell line, calcium fluorescence, antagonist mode; inhibition, % at 3 µM; 2,400 tested, 77% active; AID 651780; in the data active = inhibition above about 22%;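 note: CHO-Ga16 host cells stimulated with ATP at an EC80 level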
# TAAR1 ant conf – confirmation of human TAAR1 antagonists. shares compounds with TAAR1 antagonist. TAAR1-expressing cells, fluorescence antagonist read-out. inhibition, % at 3 µM. AID 651785. 2,400 tested, 40% active; in the data active = inhibition above about 49%;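 note: CHO-Ga16 host cells challenged with agonist PEA near its EC80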
# Ga16 ag counter – nonselective Ga16 agonism, counter-screen; shares compounds with TAAR1 antagonist; Ga16-expressing cells, calcium fluorescence, agonist counterscreen; activation, % at 3 µM; 2,400 tested, 18% active; AID 651953; in the data active = activation above about 12%
# TAAR1 ag count – TAAR1 agonism, antagonist counter-screen; shares compounds with TAAR1 antagonist; hTAAR1 cell line, fluorescence activation, agonist mode; activation, % at 3 µM; 2,400 tested, 2% active; in the data active = activation above about 37%;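 note: CHO cells stably expressing TAAR1 with calcium dye readout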
# Hits are given with their value; - = inactive; . = not tested or not shown. Only some compounds are listed: those with a hit (about 3.7% of all), similar ones and a draw of the others.
SMILES,TAAR1 antagonist,core dimer inh,HCV NS3 hel inh,rCAG RNA binder,TAAR1 ag,nonsel antag count,TAAR1 ant conf,Ga16 ag counter,TAAR1 ag count
O=C(NCc1ccco1)c1cc(-c2cccs2)nc2ccccc12,62,-,-,-,-,27,-,-,-
CCOC(=O)c1c(NC(=O)OC)sc2c1CCC2,-,-,-,-,-,.,.,.,.
COc1ccc(CNC(=O)C(c2ccco2)N(Cc2ccccc2)C(=O)Cc2cccs2)cc1 (configuration not stated),85.2,-,-,-,-,32.8,55.0,12.1,-
CC(C)(C)c1cc(NC(=O)c2ccc(OC3CCCC3)cc2)no1,50.7,-,-,-,-,25.3,-,-,-
O=C(NCCOc1ccc(F)cc1)c1ccccc1SCc1ccccc1,60,-,-,-,-,30,53,-,-
CCCCCCCCN1CCS(=O)(=O)N(Cc2ccc(C(F)(F)F)cc2)C(C(=O)OC)C1 (configuration not stated),.,.,.,-,.,.,.,.,.
COC(=O)c1cccc(NC(=O)c2ccc3c(c2)C(=O)N(C(C)(C)C)C3=O)c1,65,-,-,-,-,38,63,-,-
CC(C)C[C@H](NC(=O)C1CCCC1)C(=O)N1CCC[C@H]1C(=O)NCc1ccccc1,-,.,.,-,-,.,.,.,.
C#CCCCN([C@@H](CC(C)C)C(=O)OC)S(=O)(=O)c1ccccc1Br,.,.,.,-,.,.,.,.,.
CCOC(=O)Cc1csc(NC(=O)c2ccc(F)cc2)n1,-,-,-,-,-,.,.,.,.
N#Cc1c(-c2cccc(Br)c2)cc(-c2cccnc2)nc1N,56,-,-,-,-,-,-,-,-
CN[C@H]1C[C@H]2c3cc(-c4ccccc4C)ccc3CCN2C[C@H]1[C@H](C)O,.,.,.,-,.,.,.,.,.
Cc1cc(Nc2ccc(Cl)cc2)nc(-c2ccccc2O)n1,-,.,-,-,-,.,.,.,.
O=C(c1cnn2c(C(F)(F)F)cc(-c3cccs3)nc12)N1CCN(Cc2ccccc2)CC1,59,-,-,-,-,-,-,-,-
COc1ccc(/C(O)=C/C(=O)C(=O)NNC(=O)c2ccccc2)cc1,-,-,-,-,-,.,.,.,.
Cc1ccc(-c2nc3ncccn3c2NC(=O)c2cccc(C)c2)cc1,.,.,.,-,.,.,.,.,.
COc1ccc(-c2cc(C(=O)N3CCN(c4ccccc4O)CC3)c3ccccc3n2)cc1OC,74.0,-,-,-,-,26.4,-,-,-
O=C(NCCCN1CCOCC1)c1ccccc1N1C(=O)[C@@H]2Cc3c([nH]c4ccccc34)C(c3ccccc3)N2C1=O (some centres not stated),-,.,.,-,-,.,.,.,.
CCCCC(=O)Nc1ccc(C(=O)Nc2ccc(S(=O)(=O)N3CCCC3)cc2)cc1,.,-,-,-,.,-,.,-,.
C=CCN1C(=O)[C@@H](CC(=O)NCCc2ccccc2OC)[C@]2(C(=O)OCC)CCCCC/C=C/12,.,.,.,-,.,.,.,.,.
CCCCNC(=O)C[C@@H]1C(=O)N(Cc2ccc(OC)cc2)C2=CCN(C(=O)OC(C)(C)C)C[C@]21C(=O)OCC,.,.,.,-,.,.,.,.,.
COC(=O)[C@]12C[C@H](CC(=O)NCc3ccccc3)C(=O)N(Cc3ccco3)C1=C[C@H](C(C)(C)C)O[C@@H]2C,.,.,.,-,.,.,.,.,.
O=C(CSc1ccccn1)Nc1cccc(NC(=O)CSc2ccccn2)n1,60,-,-,-,-,34,-,14,-
CN(C)CCCN(C(=O)c1ccc(S(=O)(=O)N(C)Cc2ccccc2)cc1)c1nc2cc3c(cc2s1)OCO3,-,-,-,-,-,.,.,.,.
Cc1cc(C)c(C#N)c(N2CCN(CCOc3ccc(Cl)cc3)CC2)n1,57,-,-,-,-,34,-,-,-
SMILES,TAAR1 antagonist,core dimer inh,HCV NS3 hel inh,rCAG RNA binder,TAAR1 ag,nonsel antag count,TAAR1 ant conf,Ga16 ag counter,TAAR1 ag count
COc1cc(/C=N/Nc2nc(-c3ccc(S(=O)(=O)N(C)C)cc3)cs2)ccc1O,69.1,-,-,-,-,30.1,-,-,-
Cc1ccc(-c2cc(C(=O)NN=Cc3ccccc3OCC(=O)O)[nH]n2)cc1,.,.,.,-,.,.,.,.,.
N/C(=N\C(=O)OCc1ccccc1)N(CC#CC1=CCCCC1)CC1CC1,.,.,.,-,.,.,.,.,.
c1ccc(CCc2ccccc2-c2nc(-c3ccccn3)no2)cc1,50.6,-,-,-,-,-,-,-,-
Oc1ccc(N=Nc2ccc3c(c2)OCCO3)c2cccnc12,83.5,-,-,-,-,31.9,-,-,-
CCN1CCN(C(c2cccnc2)c2c(NC(=O)c3ccco3)sc(C)c2C)CC1 (configuration not stated),-,.,.,-,-,.,.,.,.

# Assay outcomes as filed in PubChem.
